Reference: ChEMBL document CHEMBL4425169 (ACS Med Chem Lett, 2016)
Calls of active or inactive are those of the source. The calls are words filed in the database; no cut-off is given here.

Key:
[1] = target: Voltage-gated inwardly rectifying potassium channel KCNH2 (Homo sapiens, UniProt Q12809); test: Inhibition of human ERG after 6 mins by electrophysiological assay
Rattus norvegicus [2] = test: Diuretic activity in Sprague-Dawley rat at 0.3 mg/kg via oral gavage administered 30 mins prior to void induction by loading saline measured upto 4 hrs relative to vehicle treated control; format: functional
Method in brief: (§1)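 Acute rat diuresis model in male-unspecified Sprague-Dawley rats, single oral dose, urine collected over 4 h. Urine volume, sodium excretion and potassium excretion expressed as fold increase over vehicle-treated controls; n = 5 per group; significance tested against vehicle.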

Rattus norvegicus [3] = test: Diuretic activity in Sprague-Dawley rat at 1 mg/kg via oral gavage administered 30 mins prior to void induction by loading saline measured upto 4 hrs relative to vehicle treated control; format: functional; method in brief: as §1
Rattus norvegicus [4] = test: Natriuretic activity in Sprague-Dawley rat at 1 mg/kg via oral gavage administered 30 mins prior to void induction by loading saline measured upto 4 hrs relative to vehicle treated control; format: functional; method in brief: as §1
Rattus norvegicus [5] = test: Kaliuretic activity in Sprague-Dawley rat at 10 mg/kg via oral gavage administered 30 mins prior to void induction by loading saline measured upto 4 hrs relative to vehicle treated control; format: functional; method in brief: as §1
Rattus norvegicus [6] = test: Kaliuretic activity in Sprague-Dawley rat at 1 mg/kg via oral gavage administered 30 mins prior to void induction by loading saline measured upto 4 hrs relative to vehicle treated control; format: functional; method in brief: as §1
[7] = Volume of distribution at steady state in rat at 1 mg/kg, iv or 2 mg/kg, po; format: ADME, organism-based; details: in vivo, read-out: Vdss
Method in brief: (§2)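 Rats dosed once at 1 mg/kg IV and, separately, 2 mg/kg PO, with n = 3. Derived parameters were plasma clearance, Vdss, dose-normalized oral AUC (μM·h·kg/mg), half-life, and oral bioavailability (F%).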

[8] = Oral bioavailability in rat at 2 mg/kg; format: ADME, organism-based; details: in vivo; method in brief: as §2
[9] = Half life in dog at 1 mg/kg, iv or 2 mg/kg, po; format: ADME, organism-based, Canis lupus familiaris; details: in vivo
[10] = Oral bioavailability in dog at 2 mg/kg; format: ADME, organism-based, Canis lupus familiaris; details: in vivo
[11] = Volume of distribution at steady state in rhesus monkey at 1 mg/kg, iv or 2 mg/kg, po; format: ADME, organism-based, Macaca mulatta; details: in vivo, read-out: Vdss
[12] = Dose normalized AUC in rhesus monkey at 2 mg/kg, po; format: ADME, organism-based, Macaca mulatta; details: in vivo
[13] = Oral bioavailability in rhesus monkey at 2 mg/kg; format: ADME, organism-based, Macaca mulatta; details: in vivo
[14] = Drug metabolism in rat hepatocytes assessed as oxidation at 1 uM measured at 120 mins; format: ADME, cell-based, Hepatocyte; details: 2 h
[15] = Drug metabolism in rat hepatocytes assessed as lactone hydrolysis at 1 uM measured at 120 mins; format: ADME, cell-based, Hepatocyte; details: read-out: Drug metabolism
[16] = Drug metabolism in dog hepatocytes assessed as lactone hydrolysis at 1 uM measured at 120 mins; format: ADME, cell-based, Canis lupus familiaris, Hepatocyte; details: read-out: Drug metabolism
[17] = target: T1, Inward rectifier potassium channel 13 (Homo sapiens) (UniProt O60928); test: Inhibition of Kir7.1 (unknown origin) upto 30 uM
T1 sequence (whole entry): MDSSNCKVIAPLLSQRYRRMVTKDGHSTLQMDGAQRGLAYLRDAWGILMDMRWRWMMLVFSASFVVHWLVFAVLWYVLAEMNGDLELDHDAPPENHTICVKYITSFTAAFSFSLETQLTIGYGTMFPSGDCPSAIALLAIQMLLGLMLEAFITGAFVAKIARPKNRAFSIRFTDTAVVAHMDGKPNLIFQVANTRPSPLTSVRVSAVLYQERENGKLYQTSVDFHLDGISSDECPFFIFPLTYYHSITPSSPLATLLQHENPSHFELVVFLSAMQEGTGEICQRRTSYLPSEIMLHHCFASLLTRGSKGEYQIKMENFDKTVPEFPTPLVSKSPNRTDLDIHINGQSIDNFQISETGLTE

[18] = target: Voltage-dependent L-type calcium channel subunit alpha-1C (Homo sapiens, UniProt Q13936); test: Inhibition of Cav1.2 (unknown origin)
Sequence of Voltage-dependent L-type calcium channel subunit alpha-1C (Q13936 whole entry): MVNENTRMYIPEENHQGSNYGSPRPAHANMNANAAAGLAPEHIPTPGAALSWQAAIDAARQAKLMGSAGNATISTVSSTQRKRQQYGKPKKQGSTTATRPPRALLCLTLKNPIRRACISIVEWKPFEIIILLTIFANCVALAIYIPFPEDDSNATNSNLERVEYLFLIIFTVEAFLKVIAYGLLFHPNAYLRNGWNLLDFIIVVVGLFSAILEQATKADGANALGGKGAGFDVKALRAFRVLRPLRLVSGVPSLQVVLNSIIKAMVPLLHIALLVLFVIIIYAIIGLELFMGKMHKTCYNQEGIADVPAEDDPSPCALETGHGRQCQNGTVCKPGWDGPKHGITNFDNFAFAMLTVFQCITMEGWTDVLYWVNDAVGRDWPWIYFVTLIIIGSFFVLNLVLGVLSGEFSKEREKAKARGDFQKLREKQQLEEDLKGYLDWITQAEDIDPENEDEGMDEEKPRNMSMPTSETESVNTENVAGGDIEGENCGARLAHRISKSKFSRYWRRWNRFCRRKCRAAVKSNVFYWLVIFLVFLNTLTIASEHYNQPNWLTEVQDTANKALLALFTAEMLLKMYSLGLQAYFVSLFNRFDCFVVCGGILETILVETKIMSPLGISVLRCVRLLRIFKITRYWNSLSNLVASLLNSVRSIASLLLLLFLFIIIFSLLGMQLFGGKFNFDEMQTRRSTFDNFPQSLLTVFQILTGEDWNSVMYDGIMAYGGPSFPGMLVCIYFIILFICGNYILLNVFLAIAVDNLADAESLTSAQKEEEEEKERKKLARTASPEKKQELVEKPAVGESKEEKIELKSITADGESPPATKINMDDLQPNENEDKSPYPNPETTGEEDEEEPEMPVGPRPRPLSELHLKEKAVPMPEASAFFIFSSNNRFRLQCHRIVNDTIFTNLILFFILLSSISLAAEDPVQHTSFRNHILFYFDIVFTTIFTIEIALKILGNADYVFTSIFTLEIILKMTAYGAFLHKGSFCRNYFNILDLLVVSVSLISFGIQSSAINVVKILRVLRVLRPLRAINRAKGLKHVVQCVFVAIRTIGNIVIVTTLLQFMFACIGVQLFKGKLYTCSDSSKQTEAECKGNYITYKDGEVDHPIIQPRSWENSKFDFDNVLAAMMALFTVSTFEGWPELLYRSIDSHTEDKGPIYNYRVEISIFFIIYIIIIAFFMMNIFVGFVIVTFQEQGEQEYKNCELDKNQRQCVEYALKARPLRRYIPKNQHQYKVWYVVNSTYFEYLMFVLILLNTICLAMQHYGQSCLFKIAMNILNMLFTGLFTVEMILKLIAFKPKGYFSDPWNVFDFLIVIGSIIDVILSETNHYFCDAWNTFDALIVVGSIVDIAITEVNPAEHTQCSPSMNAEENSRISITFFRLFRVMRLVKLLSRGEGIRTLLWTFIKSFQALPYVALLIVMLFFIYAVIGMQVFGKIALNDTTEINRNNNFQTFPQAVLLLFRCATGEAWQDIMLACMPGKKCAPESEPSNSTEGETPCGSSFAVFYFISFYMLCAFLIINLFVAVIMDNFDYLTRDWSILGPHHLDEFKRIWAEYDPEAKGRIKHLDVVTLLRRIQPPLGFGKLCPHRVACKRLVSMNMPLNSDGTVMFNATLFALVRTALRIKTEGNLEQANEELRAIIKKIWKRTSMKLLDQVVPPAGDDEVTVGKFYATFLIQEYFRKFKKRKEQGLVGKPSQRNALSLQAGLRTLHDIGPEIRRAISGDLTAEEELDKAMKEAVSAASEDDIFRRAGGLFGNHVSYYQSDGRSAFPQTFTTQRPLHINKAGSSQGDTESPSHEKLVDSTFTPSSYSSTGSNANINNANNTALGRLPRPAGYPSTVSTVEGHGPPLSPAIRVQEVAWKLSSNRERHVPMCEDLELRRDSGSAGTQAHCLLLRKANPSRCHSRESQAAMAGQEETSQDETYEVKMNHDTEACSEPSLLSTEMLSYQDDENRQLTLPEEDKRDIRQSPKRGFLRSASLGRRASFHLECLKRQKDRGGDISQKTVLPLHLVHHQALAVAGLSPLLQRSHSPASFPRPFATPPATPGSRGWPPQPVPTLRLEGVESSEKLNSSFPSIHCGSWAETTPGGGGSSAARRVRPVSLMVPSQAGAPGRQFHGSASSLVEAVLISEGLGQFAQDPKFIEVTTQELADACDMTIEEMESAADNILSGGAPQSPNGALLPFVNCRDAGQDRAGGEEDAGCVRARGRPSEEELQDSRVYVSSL

Cytochrome P450 2D6 = Cytochrome P450 2D6 (Homo sapiens, UniProt P10635); test: Reversible inhibition of human CYP2D6; format: ADME
Sequence of Cytochrome P450 2D6 (P10635 whole entry): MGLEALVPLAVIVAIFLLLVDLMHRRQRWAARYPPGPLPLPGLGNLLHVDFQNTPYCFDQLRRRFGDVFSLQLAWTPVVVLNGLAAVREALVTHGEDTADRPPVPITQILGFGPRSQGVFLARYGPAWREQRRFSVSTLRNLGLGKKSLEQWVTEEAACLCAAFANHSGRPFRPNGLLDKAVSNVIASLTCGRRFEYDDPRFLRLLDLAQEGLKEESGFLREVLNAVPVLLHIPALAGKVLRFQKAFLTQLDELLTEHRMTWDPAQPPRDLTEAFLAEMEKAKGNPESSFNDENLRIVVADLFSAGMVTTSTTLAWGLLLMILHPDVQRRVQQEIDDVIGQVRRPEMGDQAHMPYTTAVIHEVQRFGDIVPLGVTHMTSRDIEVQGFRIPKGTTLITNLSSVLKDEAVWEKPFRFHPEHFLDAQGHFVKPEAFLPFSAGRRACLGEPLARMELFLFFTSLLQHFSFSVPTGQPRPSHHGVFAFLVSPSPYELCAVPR

Cytochrome P450 3A4 = Cytochrome P450 3A4 (Homo sapiens, UniProt P08684); test: Time dependent inhibition of human CYP3A4 at 10 to 50 uM; format: ADME
Sequence of Cytochrome P450 3A4 (P08684 whole entry): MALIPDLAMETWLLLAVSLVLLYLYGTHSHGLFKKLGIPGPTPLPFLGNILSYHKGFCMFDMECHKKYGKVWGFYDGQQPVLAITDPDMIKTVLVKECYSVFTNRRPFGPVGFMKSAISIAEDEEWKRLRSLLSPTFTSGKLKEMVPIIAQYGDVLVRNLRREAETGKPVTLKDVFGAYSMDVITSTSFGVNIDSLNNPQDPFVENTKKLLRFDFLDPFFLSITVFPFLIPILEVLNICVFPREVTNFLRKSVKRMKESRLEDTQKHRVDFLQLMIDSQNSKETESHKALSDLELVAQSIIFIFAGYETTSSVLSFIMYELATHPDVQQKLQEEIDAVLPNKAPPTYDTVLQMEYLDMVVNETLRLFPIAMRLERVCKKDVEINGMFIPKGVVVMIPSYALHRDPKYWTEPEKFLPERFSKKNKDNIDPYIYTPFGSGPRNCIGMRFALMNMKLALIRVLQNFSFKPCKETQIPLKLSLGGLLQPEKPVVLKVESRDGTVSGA

Acetylcholinesterase = Acetylcholinesterase (Homo sapiens, UniProt P22303); test: Inhibition of ACES (unknown origin)
Sequence of Acetylcholinesterase (P22303 whole entry): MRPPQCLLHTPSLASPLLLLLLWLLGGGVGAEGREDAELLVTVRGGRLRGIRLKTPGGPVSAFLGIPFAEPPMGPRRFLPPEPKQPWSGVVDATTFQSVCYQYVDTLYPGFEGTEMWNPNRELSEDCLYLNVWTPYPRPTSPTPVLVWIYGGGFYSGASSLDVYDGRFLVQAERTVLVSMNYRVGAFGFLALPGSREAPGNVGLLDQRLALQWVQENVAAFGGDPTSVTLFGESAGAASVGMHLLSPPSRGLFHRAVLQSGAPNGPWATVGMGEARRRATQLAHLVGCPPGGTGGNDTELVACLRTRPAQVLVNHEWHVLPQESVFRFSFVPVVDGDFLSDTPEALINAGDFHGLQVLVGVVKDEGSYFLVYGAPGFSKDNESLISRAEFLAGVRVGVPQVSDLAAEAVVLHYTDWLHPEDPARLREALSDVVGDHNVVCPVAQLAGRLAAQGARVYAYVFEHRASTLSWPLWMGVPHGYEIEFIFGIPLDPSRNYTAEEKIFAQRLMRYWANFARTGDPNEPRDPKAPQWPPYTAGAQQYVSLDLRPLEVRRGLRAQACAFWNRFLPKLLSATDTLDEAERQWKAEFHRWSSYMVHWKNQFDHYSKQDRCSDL

[19] = target: T2, Sodium-dependent serotonin transporter (Homo sapiens, UniProt P31645); test: Inhibition of human SERT
T2 sequence (P31645 whole entry): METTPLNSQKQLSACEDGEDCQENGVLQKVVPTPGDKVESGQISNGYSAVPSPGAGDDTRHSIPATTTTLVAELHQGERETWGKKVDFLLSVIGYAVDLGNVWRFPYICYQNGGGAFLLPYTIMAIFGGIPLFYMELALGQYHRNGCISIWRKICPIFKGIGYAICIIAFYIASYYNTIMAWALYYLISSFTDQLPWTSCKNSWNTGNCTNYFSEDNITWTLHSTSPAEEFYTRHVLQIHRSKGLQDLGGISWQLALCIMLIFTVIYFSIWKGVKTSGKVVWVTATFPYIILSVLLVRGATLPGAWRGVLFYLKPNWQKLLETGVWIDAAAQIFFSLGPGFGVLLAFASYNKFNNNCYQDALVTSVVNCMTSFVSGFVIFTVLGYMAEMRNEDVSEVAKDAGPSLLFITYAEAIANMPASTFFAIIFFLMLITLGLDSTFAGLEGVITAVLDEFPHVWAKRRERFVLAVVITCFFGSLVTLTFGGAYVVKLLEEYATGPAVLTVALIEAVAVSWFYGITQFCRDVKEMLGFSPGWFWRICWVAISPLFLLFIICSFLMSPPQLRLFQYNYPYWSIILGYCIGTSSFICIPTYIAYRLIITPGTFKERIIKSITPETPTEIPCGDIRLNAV

[20] = target: T2, Sodium-dependent serotonin transporter; test: Inhibition of [3H]-serotonin uptake at human SERT transfected in HEK293 cells; format: cell-based
[21] = Cardiotoxicity in vagotomized cardiovascular dog model assessed as effect on heart rate at plasma concentration <= 11.6 uM at 1 to 7 mg/kg, iv administered during three sequential 30 min periods; format: toxicity, organism-based, Canis lupus familiaris; details: in vivo, 0.5 h
Method in brief: (§3)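 Anesthetized, vagotomized dogs received IV infusions over sequential periods at 1, 2 and 7 mg/kg (10 mg/kg cumulative). Heart rate, mean arterial pressure and ECG intervals (PR, QRS, QT/QTc) were recorded predose and during each infusion period. Plasma concentrations were measured.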

[22] = Cardiotoxicity in vagotomized cardiovascular dog model assessed as effect on mean arterial pressure at plasma concentration <= 11.6 uM at 1 to 7 mg/kg, iv administered during three sequential 30 min periods; format: toxicity, organism-based, Canis lupus familiaris; details: in vivo, 0.5 h; method in brief: as §3
[23] = Cardiotoxicity in vagotomized cardiovascular dog model assessed as effect on PR interval at plasma concentration <= 11.6 uM at 1 to 7 mg/kg, iv administered during three sequential 30 min periods; format: toxicity, organism-based, Canis lupus familiaris; details: in vivo, 0.5 h; method in brief: as §3
[24] = Cardiotoxicity in vagotomized cardiovascular dog model assessed as effect on QRS complex at plasma concentration <= 11.6 uM at 1 to 7 mg/kg, iv administered during three sequential 30 min periods; format: toxicity, organism-based, Canis lupus familiaris; details: in vivo, 0.5 h; method in brief: as §3
[25] = Cardiotoxicity in vagotomized cardiovascular dog model assessed as effect on QT/QTc interval at plasma concentration <= 11.6 uM at 1 to 7 mg/kg, iv administered during three sequential 30 min periods; format: toxicity, organism-based, Canis lupus familiaris; details: in vivo, 0.5 h; method in brief: as §3
Rattus norvegicus [26] = test: Antihypertensive activity in spontaneously hypertensive rat assessed as reduction in systolic blood pressure administered via oral gavage once daily for 4 days measured on day 4 by telemetry; format: functional, organism-based
Rattus norvegicus [27] = test: Antihypertensive activity in spontaneously hypertensive rat assessed as reduction in systolic blood pressure at 3 mg/kg via oral gavage qd administered for 4 days measured on day 4 by telemetry (reference value: 2.5 +/- 2.2 mmHg); format: functional
Rattus norvegicus [28] = test: Antihypertensive activity in spontaneously hypertensive rat assessed as reduction in systolic blood pressure at 10 mg/kg via oral gavage qd administered for 4 days measured on day 4 by telemetry (reference value: 2.5 +/- 2.2 mmHg); format: functional
[29] = Drug metabolism in bile duct cannulated rat assessed as CYP3A4-mediated oxidative metabolite formation; format: ADME
[30] = Drug excretion in bile duct cannulated rat urine; format: ADME; details: in vivo
[31] = Drug metabolism in bile duct cannulated rat assessed as glucuronidation; format: ADME
[32] = Drug metabolism in bile duct cannulated rat assessed as lactone hydrolysis; format: ADME

Cc1c([C@@H](O)CN2CCN(C[C@H](O)c3ccc4c(c3C)COC4=O)CC2)ccc2c1COC2=O [MK-7145]
IC50 [1]: 22 µM
fold change (FC) (Rattus norvegicus [2]): 6.4
fold change (FC) (Rattus norvegicus [3]): 8.6
fold change (FC) (Rattus norvegicus [4]): 8.6
fold change (FC) (Rattus norvegicus [5]): 1.7
fold change (FC) (Rattus norvegicus [6]): 1.8
Vd [7]: 3.8 L/kg
bioavailability [8]: 21%
half-life [9]: 1.7 h
bioavailability [10]: 51%
Vd [11]: 6.7 L/kg
AUC/dose [12]: 0.3 µM·kg·h/mg
bioavailability [13]: 25%
Drug metabolism [14]: 15 to 37%
metabolised at 2 h, 1 µM [15]: < 1%
metabolised at 2 h, 1 µM [16]: < 1%
inhibition [17]: inactive
IC50 [18]: > 30 µM
IC50 (Cytochrome P450 2D6): > 50 µM
TDI (Cytochrome P450 3A4): Not Active
IC50 (Acetylcholinesterase): 9.94 µM
IC50 [19]: 0.12 µM
IC50 [20]: 2.4 µM
Activity [21]: Non-Toxic
Activity [22]: Non-Toxic
Activity [23]: Non-Toxic
Activity [24]: Non-Toxic
Activity [25]: Non-Toxic
Activity (Rattus norvegicus [26]): Dose-dependent effect
Activity (Rattus norvegicus [27]): 12.4 mmHg
Activity (Rattus norvegicus [28]): 19.9 mmHg
Drug metabolism [29]: Metabolite_Detected
Drug excretion [30]: Metabolite_Detected
Drug metabolism [31]: Metabolite_Detected
Drug metabolism [32]: Metabolite_Detected
